In general, IC50 refers to the concentration that inhibits the measured activity by half.

Data on two molecules can be found in article PMC8429223 (Biomedicine & pharmacotherapy = Biomedecine & …, 2021).

Series [1] has as its system EMT marker mRNA in MDA-MB-231 cells. As to the kind of experiment: qRT-PCR analysis of EMT markers. The format is cell-based, human. To be noted: ½ IC50, 24 h, vs untreated controls. In outline:
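MDA-MB-231 cells (0.7–2.2 x 10⁶ per 100 mm dish) were exposed 24 h to test compound or 0.1% v/v DMSO vehicle. Cells were trypsin-released and washed in PBS before RNA work. Transcript levels were measured by qRT-PCR and calculated relative to GAPDH by the ΔΔCt method; unpaired t test with Welch's correction.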
On the technique in general: Real-time PCR tracks product formation cycle by cycle.

The subject of a further series is MCF 10A cells. As to the kind of experiment: MTT cell viability assay, MCF 10A. The format is cell-based. To be noted: Homo sapiens, 96 h, read-out: MCF 10A IC50. The gist of the method:
(§1)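 Cells were seeded in complete medium, MDA-MB-231 at 2 x 10³ and MCF 10A at 2 x 10⁴ cells/well. After 24 h they were exposed to test compound up to 10 μM, or 0.1% DMSO, for 72 h (MDA-MB-231) or 96 h (MCF 10A). MTT (5 mg ml⁻¹) was added for 4 h at 37°C, 5% CO₂, then formazan was dissolved in DMSO with 10 min shaking and read at 540 nm. IC50 by non-linear regression; mean ± SD (n = 4).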
On the technique in general: Formazan colour is commonly taken as a measure of viable cells.

In series [2] the test system is CD44+/CD24-/low cells of MDA-MB-231 organoids. As to the kind of experiment: CD44/CD24 cell surface markers by flow cytometry, organoids. To be noted: 2.5 μM 1 or 0.5 μM 17, 48 h. The format is cell-based, human. In outline: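 MDA-MB-231 organoids were made from 20 μl droplets of 1:4 complete Mammocult:Matrigel holding 10⁴ cells each. Droplets were set 1 h at 37°C, grown static 4 days with half-medium feeds every other day, then shaken at 90 rpm. One dissected organoid per 1 ml Mammocult was treated 48 h (vehicle 0.1% DMSO), then dispersed in enzyme-free dissociation buffer with 0.2% NDA. Cells were stained with FITC-anti-CD24 (1:100) and PE-anti-CD44 (1:200) for 30 min in the dark, then PI/RNase. Viable PI-negative cells were gated against isotype control; mean ± SD (n=3).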

In another series the test system is breast CSCs. The following applies: cited from earlier work.
The test system of series [3] is Bak and LC3-II in MDA-MB-231 cells. As to the kind of experiment: Immunoblot analysis, cell monolayer. The format is cell-based, human. In outline:
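Monolayers of MDA-MB-231 (2.2 x 10⁶ cells/100 mm dish) were treated 24 or 48 h with test compound or 0.1% DMSO, ± 100 μM Z-VAD-FMK. Cells were trypsin-harvested, snap-frozen and lysed in 25 mM HEPES pH 7.5, 300 mM NaCl, 0.1% Triton X-100 with protease/phosphatase inhibitors. Blots were blocked in 5% milk/TBS-T 1 h at RT, then probed overnight at 4°C: Bak and LC3B 1:1000, GAPDH 1:10000 loading control; HRP anti-rabbit 1:5000. Band intensities were normalised to GAPDH as fold of control; mean ± SD (n=3).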

The test system of another series is primary ALL-5 cells. As to the kind of experiment: MTT cell viability assay, primary ALL-5. The format is cell-based. The following applies: Homo sapiens, ALL5, 120 h, read-out: ALL-5 IC50. In outline: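 Primary ALL-5 cells (patient bone-marrow-derived) were kept in supplemented IMDM at 1–3 x 10⁶ cells ml⁻¹ and plated at 10⁵ cells/well. They were treated 120 h with a test compound series or 0.1% DMSO. MTT (5 mg ml⁻¹) was added for 24 h at 37°C, then 10% SDS in 0.01 M HCl for a further 24 h; absorbance 540 nm. IC50 by non-linear regression; mean ± SD (n = 4).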

The subject of series [4] is MDA-MB-231 cells. As to the kind of experiment: Cell cycle / sub-G1 DNA analysis by flow cytometry. The format is cell-based, human. The following applies: 30 μM SAL, 24 h (20 μM not significant). (In general: In flow cytometry, cells or beads pass a laser one at a time.)
The conditions of series [5]: doses of 200–250 μg kg−1; cited from earlier work.
The subject of series [6] is MDA-MB-231 cells. As to the kind of experiment: Colony formation assay. The format is cell-based, human. In outline:
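MDA-MB-231 cells were seeded at 1.5 x 10⁵/well and left 48 h to attach. After medium change, cells were exposed to test compound or 0.1% DMSO for 6–72 h. They were then harvested and re-plated at 250 cells/well (n=6) in compound-free medium for 13 days. Staining was 0.5% crystal violet in methanol, 40 min at RT. Colonies of ≥25 cells were counted by hand and expressed as % of vehicle; one-way ANOVA.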

Series [7] deals with MDA-MB-231 cells. As to the kind of experiment: MTT cell viability assay, MDA-MB-231. The format is cell-based, human. The following applies: single agent, MDA-MB-231, MTT. In outline:
as §1

For the molecule `CC[C@@H](C(=O)[C@@H](C)[C@@H](O)[C@H](C)[C@@H]1O[C@@H]([C@@H](CC)C(=O)O)CC[C@@H]1C)[C@H]1O[C@]2(C=C[C@@H](O)[C@]3(CC[C@@](C)([C@H]4CC[C@](O)(CC)[C@H](C)O4)O3)O2)[C@H](C)C[C@@H]1C` [SAL (1), salinomycin], in series [1], the “E-cadherin mRNA” value is reported as “downregulated”, the “Snail-2 mRNA” value is on record as “upregulated” and the “Vimentin mRNA” value is recorded as “upregulated”. In addition, the half-inhibitory concentration (IC50) in the series on MCF 10A cells worked out at 0.1 ± 0.02 µM. Also, the “percentage of CD44+/CD24-/low cells” value in series [2] is “modest, but significant reduction”. In the series on breast CSCs, the “potency in reducing viability of breast CSCs relative to paclitaxel” value is listed as around 100 times. Besides, the “LC3-II (14 kDa) expression vs. untreated control” value in series [3] (5 x IC50 (25 μM 1, 14 μM 2, 5 μM 17), 24 h) was “significant upregulation”. For the same molecule, in [3] (5 x IC50, 24 h and 48 h, monolayer), the “Bak expression vs. control” value is given as “very modest, but statistically significant, increase”. In addition, the concentration for half-maximal inhibition (IC50) in the series on primary ALL-5 cells worked out at 5.8 ± 1.7 µM. Also, the “sub-G1 DNA content” value in the series with MDA-MB-231 cells [4] is given as “statistically significant sub-G1 DNA content”. For the same molecule, in [5], the “tolerability in cancer patients” value is recorded as “well tolerated”. Further, in the series with MDA-MB-231 cells [6] (48 h treatment at ½ IC50), the “inhibition of colony growth” value turned out to be 84%. Besides, the “inhibition of colony growth” value in the series on MDA-MB-231 cells [6] (72 h treatment at ½ IC50) turned out to be 90%.

Consider `O=C(NO)c1ccccc1` [benzhydroxamic acid], for which the half-inhibitory concentration (IC50) with MDA-MB-231 cells [7] was found to be 142 µM.
